According to ChEMBL document CHEMBL2331240, “Focused library development of 2-phenylacrylamides as broad spectrum cytotoxic agents” (2013):
Calls of active or inactive are those of the source. The calls are words filed in the database; no cut-off is given here.

What was measured:
[1] = tested on: A2780; assay: Cytotoxicity against human A2780 cells assessed as growth inhibition at 25 uM measured after 72 hrs by MTT assay; assay type: functional
How it was run: (§1)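 Log-phase cells were plated in duplicate at 2500–4000 cells/well in DMEM with 10% FBS, glutamine and antibiotics, at 37 °C under 5% CO2. Drug was added 24 h after plating from a 40 mM DMSO stock, to a final 25 μM. After 72 h exposure, MTT was read at 540 nm and % growth inhibition was calculated, with 100% meaning total growth inhibition.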

[2] = tested on: SJ-G2; assay: Cytotoxicity against human SJ-G2 cells assessed as growth inhibition at 25 uM measured after 72 hrs by MTT assay; assay type: functional, cell-based; how it was run: as §1
[3] = tested on: SW480; assay: Cytotoxicity against human SW480 cells assessed as growth inhibition at 25 uM measured after 72 hrs by MTT assay; assay type: functional; how it was run: as §1
[4] = tested on: SMA; assay: Cytotoxicity against mouse SMA cells assessed as growth inhibition at 25 uM measured after 72 hrs by MTT assay
[5] = tested on: HT-29; assay: Cytotoxicity against human HT-29 cells assessed as growth inhibition at 25 uM measured after 72 hrs by MTT assay; assay type: functional, cell-based; how it was run: as §1
[6] = tested on: BE(2)-C; assay: Cytotoxicity against human BE(2)-C cells assessed as growth inhibition at 25 uM measured after 72 hrs by MTT assay; assay type: functional; how it was run: as §1
[7] = tested on: DU-145; assay: Cytotoxicity against human DU145 cells assessed as growth inhibition at 25 uM measured after 72 hrs by MTT assay; assay type: functional, cell-based; how it was run: as §1
[8] = tested on: MIA; assay: Cytotoxicity against human MIA cells assessed as growth inhibition at 25 uM measured after 72 hrs by MTT assay; assay type: functional; how it was run: as §1
[9] = tested on: NCI-H460; assay: Cytotoxicity against human H460 cells assessed as growth inhibition at 25 uM measured after 72 hrs by MTT assay; assay type: functional, cell-based; how it was run: as §1
[10] = tested on: MCF7; assay: Cytotoxicity against human MCF7 cells assessed as growth inhibition at 25 uM measured after 72 hrs by MTT assay; assay type: functional; how it was run: as §1
[11] = tested on: A-431; assay: Cytotoxicity against human A431 cells assessed as growth inhibition at 25 uM measured after 72 hrs by MTT assay; assay type: functional, cell-based; how it was run: as §1
[12] = tested on: MCF7; assay: Cytotoxicity against human MCF7 cells assessed as growth inhibition measured after 72 hrs by MTT assay; assay type: functional; conditions: MCF7, 72 h
How it was run: (§2)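 Cells in log phase were seeded in duplicate at 2500–4000 cells/well in supplemented DMEM (37 °C, 5% CO2). Drug from a 40 mM DMSO stock was added on day 0, 24 h post-plating. Read-out was MTT absorbance at 540 nm after 72 h.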

[13] = Cytotoxicity against human BE(2)-C cells assessed as growth inhibition measured after 72 hrs by MTT assay; assay type: functional; how it was run: as §2
[14] = tested on: A2780; assay: Cytotoxicity against human A2780 cells assessed as growth inhibition measured after 72 hrs by MTT assay; assay type: functional; conditions: A2780, 72 h; how it was run: as §2
[15] = tested on: DU-145; assay: Cytotoxicity against human DU145 cells assessed as growth inhibition measured after 72 hrs by MTT assay; assay type: functional; conditions: DU-145, 72 h; how it was run: as §2
[16] = tested on: A-431; assay: Cytotoxicity against human A431 cells assessed as growth inhibition measured after 72 hrs by MTT assay; assay type: functional; conditions: A-431, 72 h; how it was run: as §2
[17] = Cytotoxicity against mouse SMA cells assessed as growth inhibition measured after 72 hrs by MTT assay
[18] = tested on: SW480; assay: Cytotoxicity against human SW480 cells assessed as growth inhibition measured after 72 hrs by MTT assay; assay type: functional; conditions: SW480, 72 h; how it was run: as §2
[19] = Cytotoxicity against human SJ-G2 cells assessed as growth inhibition measured after 72 hrs by MTT assay; assay type: functional; conditions: SJ-G2, 72 h; how it was run: as §2
[20] = Cytotoxicity against human H460 cells assessed as growth inhibition measured after 72 hrs by MTT assay; assay type: functional; conditions: NCI-H460, 72 h; how it was run: as §2
[21] = Cytotoxicity against human MIA cells assessed as growth inhibition measured after 72 hrs by MTT assay; assay type: functional; how it was run: as §2
[22] = tested on: HT-29; assay: Cytotoxicity against human HT-29 cells assessed as growth inhibition measured after 72 hrs by MTT assay; assay type: functional; conditions: HT-29, 72 h; how it was run: as §2

## COc1ccc(CNC(=O)/C(C#N)=C/c2ccc(O)cc2)cc1
[1]
  growth inhibition (GI): inactive
[2]
  growth inhibition (GI): inactive
[3]
  growth inhibition (GI): inactive
[4]
  growth inhibition (GI): inactive
[5]
  growth inhibition (GI): inactive
[6]
  growth inhibition (GI): inactive
[7]
  growth inhibition (GI): inactive
[8]
  growth inhibition (GI): inactive
[9]
  growth inhibition (GI): inactive
[10]
  growth inhibition (GI): inactive
[11]
  growth inhibition (GI): inactive

## Cc1ccc(/C=C(\C#N)C(=O)c2c[nH]c3ccccc23)cc1
[1]
  growth inhibition (GI): inactive
[2]
  growth inhibition (GI): inactive
[3]
  growth inhibition (GI): inactive
[4]
  growth inhibition (GI): inactive
[5]
  growth inhibition (GI): inactive
[6]
  growth inhibition (GI): inactive
[7]
  growth inhibition (GI): inactive
[8]
  growth inhibition (GI): inactive
[9]
  growth inhibition (GI): inactive
[10]
  growth inhibition (GI): inactive
[11]
  growth inhibition (GI): inactive

## N#C/C(=C\c1ccc(O)cc1)C(=O)c1ccc[nH]1
[1]
  growth inhibition (GI): inactive
[2]
  growth inhibition (GI): inactive
[3]
  growth inhibition (GI): inactive
[4]
  growth inhibition (GI): inactive
[5]
  growth inhibition (GI): inactive
[6]
  growth inhibition (GI): inactive
[7]
  growth inhibition (GI): inactive
[8]
  growth inhibition (GI): inactive
[9]
  growth inhibition (GI): inactive
[10]
  growth inhibition (GI): inactive
[11]
  growth inhibition (GI): inactive

## N#C/C(=C\c1ccc(Cl)c(Cl)c1)C(=O)c1ccc[nH]1
[1]
  growth inhibition (GI): inactive
[2]
  growth inhibition (GI): inactive
[3]
  growth inhibition (GI): inactive
[4]
  growth inhibition (GI): inactive
[5]
  growth inhibition (GI): inactive
[6]
  growth inhibition (GI): inactive
[7]
  growth inhibition (GI): inactive
[8]
  growth inhibition (GI): inactive
[9]
  growth inhibition (GI): inactive
[10]
  growth inhibition (GI): inactive
[11]
  growth inhibition (GI): inactive

## COc1ccc(/C=C(\C#N)C(=O)NCc2ccc(OC)cc2)cc1
[1]
  growth inhibition (GI): inactive
[2]
  growth inhibition (GI): inactive
[3]
  growth inhibition (GI): inactive
[4]
  growth inhibition (GI): inactive
[5]
  growth inhibition (GI): inactive
[6]
  growth inhibition (GI): inactive
[7]
  growth inhibition (GI): inactive
[8]
  growth inhibition (GI): inactive
[9]
  growth inhibition (GI): inactive
[10]
  growth inhibition (GI): inactive
[11]
  growth inhibition (GI): inactive

## COc1ccc(CNC(=O)/C(C#N)=C/c2ccc(CO)o2)cc1
[1]
  growth inhibition (GI): inactive
[2]
  growth inhibition (GI): inactive
[3]
  growth inhibition (GI): inactive
[4]
  growth inhibition (GI): inactive
[5]
  growth inhibition (GI): inactive
[6]
  growth inhibition (GI): inactive
[7]
  growth inhibition (GI): inactive
[8]
  growth inhibition (GI): inactive
[9]
  growth inhibition (GI): inactive
[10]
  growth inhibition (GI): inactive
[11]
  growth inhibition (GI): inactive

## N#C/C(=C\c1ccc(C(F)(F)F)cc1)C(=O)c1c[nH]c2ccccc12
[1]
  growth inhibition (GI): inactive
[2]
  growth inhibition (GI): inactive
[3]
  growth inhibition (GI): inactive
[4]
  growth inhibition (GI): inactive
[5]
  growth inhibition (GI): inactive
[6]
  growth inhibition (GI): inactive
[7]
  growth inhibition (GI): inactive
[8]
  growth inhibition (GI): inactive
[9]
  growth inhibition (GI): inactive
[10]
  growth inhibition (GI): inactive
[11]
  growth inhibition (GI): inactive

## N#C/C(=C\c1ccc2ccccc2c1)C(=O)c1ccc[nH]1
[1]
  growth inhibition (GI): inactive
[2]
  growth inhibition (GI): inactive
[3]
  growth inhibition (GI): inactive
[4]
  growth inhibition (GI): inactive
[5]
  growth inhibition (GI): inactive
[6]
  growth inhibition (GI): inactive
[7]
  growth inhibition (GI): inactive
[8]
  growth inhibition (GI): inactive
[9]
  growth inhibition (GI): inactive
[10]
  growth inhibition (GI): inactive
[11]
  growth inhibition (GI): inactive

## COc1ccc(/C=C(\C#N)C(=O)c2c[nH]c3ccccc23)cc1
[1]
  growth inhibition (GI): inactive
[2]
  growth inhibition (GI): inactive
[3]
  growth inhibition (GI): inactive
[4]
  growth inhibition (GI): inactive
[5]
  growth inhibition (GI): inactive
[6]
  growth inhibition (GI): inactive
[7]
  growth inhibition (GI): inactive
[8]
  growth inhibition (GI): inactive
[9]
  growth inhibition (GI): inactive
[10]
  growth inhibition (GI): inactive
[11]
  growth inhibition (GI): inactive

## COc1ccc(CNC(=O)/C(C#N)=C/c2ccc(Cl)o2)cc1
[12]
  GI50: 9 µM
[13]
  GI50: 11 µM
[14]
  GI50: 9 µM
[15]
  GI50: 12 µM
[16]
  GI50: 9 µM
[17]
  GI50: 14 µM
[18]
  GI50: 13 µM
[19]
  GI50: 13 µM
[20]
  GI50: 15 µM
[21]
  GI50: 15 µM
[22]
  GI50: 9 µM

## N#C/C(=C\c1cccc2ccccc12)C(=O)NCc1ccc(Cl)c(Cl)c1
[12]
  GI50: 8 µM
[13]
  GI50: 7 µM
[14]
  GI50: 7 µM
[15]
  GI50: 12 µM
[16]
  GI50: 8 µM
[17]
  GI50: 7 µM
[18]
  GI50: 11 µM
[19]
  GI50: 13 µM
[20]
  GI50: 7 µM
[21]
  GI50: 8 µM
[22]
  GI50: 7 µM

## N#C/C(=C\c1c(F)c(F)c(F)c(F)c1F)C(=O)c1ccc[nH]1
[12]
  GI50: 23 µM
[13]
  GI50: 14 µM
[14]
  GI50: 64 µM
[15]
  GI50: > 100 µM
[16]
  GI50: 64 µM
[17]
  GI50: > 100 µM
[18]
  GI50: > 100 µM
[19]
  GI50: 23 µM
[20]
  GI50: 31 µM
[21]
  GI50: 25 µM
[22]
  GI50: 224 µM

## N#C/C(=C\c1ccccc1)C(=O)NCc1ccc(Cl)c(Cl)c1
[12]
  GI50: 29 µM
[13]
  GI50: 32 µM
[14]
  GI50: 49 µM
[15]
  GI50: 71 µM
[16]
  GI50: 43 µM
[17]
  GI50: 43 µM
[18]
  GI50: 49 µM
[19]
  GI50: 43 µM
[20]
  GI50: 61 µM
[21]
  GI50: 47 µM
[22]
  GI50: 70 µM

## COc1ccc(CNC(=O)/C(C#N)=C/c2ccc(Br)o2)cc1
[12]
  GI50: 11 µM
[13]
  GI50: 13 µM
[14]
  GI50: 12 µM
[15]
  GI50: 12 µM
[16]
  GI50: 9 µM
[17]
  GI50: 14 µM
[18]
  GI50: 14 µM
[19]
  GI50: 13 µM
[20]
  GI50: 16 µM
[21]
  GI50: 16 µM
[22]
  GI50: 10 µM
